According to ChEMBL document CHEMBL4627281, “A small molecule inhibitor of PCSK9 that antagonizes LDL receptor binding via interaction with a cryptic PCSK9 binding groove” (Bioorg Med Chem, 2020):
pIC50: −log10 of the molar value. The source made the active and inactive calls. No cut-off for these calls is given here.

What was measured:
[1] = Tmax in C57BL/6 mouse at 20 mg/kg, sc administered as single dose measured upto 24 hrs by LC-MS/MS analysis; type: ADME, organism-based; conditions: in vivo
How it was run: (§1)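 Male C57BL/6 mice, single dose: IV 5 mg/kg in 85% saline/10% Solutol HS15/5% DMSO; SC 20 mg/kg in same vehicle; PO 20 mg/kg in 1% methylcellulose in water. About 110 µL blood taken into K2EDTA by retro-orbital puncture (terminal bleed by cardiac puncture under isoflurane) at 0.033–24 h. Plasma spun at 2000 g, 5 min, 4 °C, stored near −70 °C; n = 3 per route.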

PCSK9/LDLR = PCSK9/LDLR (Homo sapiens, UniProt Q8NBP7); assay: Inhibition of recombinant human His-tagged PCSK9 interaction with recombinant LDLR AB domain (unknown origin) measured after 3 hrs by horseradish peroxidase-coupled TMB substrate based spectrophotometry; type: protein assay
Chain of PCSK9/LDLR (Q8NBP7 31-152 limits assumed): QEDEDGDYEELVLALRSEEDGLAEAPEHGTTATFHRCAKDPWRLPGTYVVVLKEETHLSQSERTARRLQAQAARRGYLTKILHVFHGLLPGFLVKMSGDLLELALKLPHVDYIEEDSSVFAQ
Chain of PCSK9/LDLR (Q8NBP7 153-692 limits assumed): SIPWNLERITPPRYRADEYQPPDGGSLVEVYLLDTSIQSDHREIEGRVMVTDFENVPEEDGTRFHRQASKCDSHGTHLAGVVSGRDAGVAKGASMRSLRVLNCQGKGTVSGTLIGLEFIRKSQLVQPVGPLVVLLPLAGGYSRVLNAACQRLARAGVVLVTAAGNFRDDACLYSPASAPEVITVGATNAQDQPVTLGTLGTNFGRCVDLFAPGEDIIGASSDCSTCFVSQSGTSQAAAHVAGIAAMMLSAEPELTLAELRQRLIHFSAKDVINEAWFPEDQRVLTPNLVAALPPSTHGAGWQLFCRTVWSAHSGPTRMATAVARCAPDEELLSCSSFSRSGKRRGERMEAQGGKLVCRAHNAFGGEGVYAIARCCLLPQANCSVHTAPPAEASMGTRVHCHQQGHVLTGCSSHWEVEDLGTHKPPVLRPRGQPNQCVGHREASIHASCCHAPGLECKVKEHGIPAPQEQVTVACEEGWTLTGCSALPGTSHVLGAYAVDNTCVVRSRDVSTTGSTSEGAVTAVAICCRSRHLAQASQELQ
Chain of PCSK9/LDLR (P01130 22-860 partner limits assumed): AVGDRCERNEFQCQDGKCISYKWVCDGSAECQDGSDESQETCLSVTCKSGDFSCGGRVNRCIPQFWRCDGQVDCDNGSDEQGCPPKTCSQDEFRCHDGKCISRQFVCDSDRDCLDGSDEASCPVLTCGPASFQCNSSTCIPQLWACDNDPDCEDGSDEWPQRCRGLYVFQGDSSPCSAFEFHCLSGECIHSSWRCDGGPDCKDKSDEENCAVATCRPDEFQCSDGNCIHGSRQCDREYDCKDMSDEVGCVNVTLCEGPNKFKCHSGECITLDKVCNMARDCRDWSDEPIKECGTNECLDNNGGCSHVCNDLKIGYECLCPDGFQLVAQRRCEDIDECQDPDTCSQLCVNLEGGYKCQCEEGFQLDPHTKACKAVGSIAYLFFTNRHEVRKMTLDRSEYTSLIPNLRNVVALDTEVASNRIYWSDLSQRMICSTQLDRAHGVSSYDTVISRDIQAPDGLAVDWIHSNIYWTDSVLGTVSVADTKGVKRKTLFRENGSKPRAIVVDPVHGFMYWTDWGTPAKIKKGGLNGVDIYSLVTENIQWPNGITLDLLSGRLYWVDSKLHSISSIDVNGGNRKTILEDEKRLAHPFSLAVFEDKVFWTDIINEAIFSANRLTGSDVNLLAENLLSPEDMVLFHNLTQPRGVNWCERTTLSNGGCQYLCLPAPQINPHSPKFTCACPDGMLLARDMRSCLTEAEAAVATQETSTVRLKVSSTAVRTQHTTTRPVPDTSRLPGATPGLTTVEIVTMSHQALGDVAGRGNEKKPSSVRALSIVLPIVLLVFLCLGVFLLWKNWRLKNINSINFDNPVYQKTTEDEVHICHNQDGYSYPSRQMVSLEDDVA
How it was run: (§2)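 ELISA plates pre-coated with LDLR-EGF-AB domain. Compounds serially diluted from 10 mM DMSO stocks in reaction buffer, with 7 ng His-tagged human PCSK9 added, 3 h at room temperature with shaking. Binding detected with biotinylated anti-His antibody (1 h), then HRP-streptavidin (20 min), then substrate (15 min); absorbance read at 450/540 nm. IC50 taken from the % inhibition curve.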

[2] = molecular target: Tyrosine-protein kinase ABL1 (Homo sapiens, UniProt P00519); assay: (§3) Inhibition of recombinant human N-terminal His-tagged Abl (2 to 1130 residues) expressed in baculovirus expression system using FAM-labelled P2 peptide as substrate preincubated for 10 mins followed by substrate addition and measured after 1 hr in presence of ATP by fluorescence assay
Chain of Tyrosine-protein kinase ABL1 (P00519 whole entry, the tested form may be a part): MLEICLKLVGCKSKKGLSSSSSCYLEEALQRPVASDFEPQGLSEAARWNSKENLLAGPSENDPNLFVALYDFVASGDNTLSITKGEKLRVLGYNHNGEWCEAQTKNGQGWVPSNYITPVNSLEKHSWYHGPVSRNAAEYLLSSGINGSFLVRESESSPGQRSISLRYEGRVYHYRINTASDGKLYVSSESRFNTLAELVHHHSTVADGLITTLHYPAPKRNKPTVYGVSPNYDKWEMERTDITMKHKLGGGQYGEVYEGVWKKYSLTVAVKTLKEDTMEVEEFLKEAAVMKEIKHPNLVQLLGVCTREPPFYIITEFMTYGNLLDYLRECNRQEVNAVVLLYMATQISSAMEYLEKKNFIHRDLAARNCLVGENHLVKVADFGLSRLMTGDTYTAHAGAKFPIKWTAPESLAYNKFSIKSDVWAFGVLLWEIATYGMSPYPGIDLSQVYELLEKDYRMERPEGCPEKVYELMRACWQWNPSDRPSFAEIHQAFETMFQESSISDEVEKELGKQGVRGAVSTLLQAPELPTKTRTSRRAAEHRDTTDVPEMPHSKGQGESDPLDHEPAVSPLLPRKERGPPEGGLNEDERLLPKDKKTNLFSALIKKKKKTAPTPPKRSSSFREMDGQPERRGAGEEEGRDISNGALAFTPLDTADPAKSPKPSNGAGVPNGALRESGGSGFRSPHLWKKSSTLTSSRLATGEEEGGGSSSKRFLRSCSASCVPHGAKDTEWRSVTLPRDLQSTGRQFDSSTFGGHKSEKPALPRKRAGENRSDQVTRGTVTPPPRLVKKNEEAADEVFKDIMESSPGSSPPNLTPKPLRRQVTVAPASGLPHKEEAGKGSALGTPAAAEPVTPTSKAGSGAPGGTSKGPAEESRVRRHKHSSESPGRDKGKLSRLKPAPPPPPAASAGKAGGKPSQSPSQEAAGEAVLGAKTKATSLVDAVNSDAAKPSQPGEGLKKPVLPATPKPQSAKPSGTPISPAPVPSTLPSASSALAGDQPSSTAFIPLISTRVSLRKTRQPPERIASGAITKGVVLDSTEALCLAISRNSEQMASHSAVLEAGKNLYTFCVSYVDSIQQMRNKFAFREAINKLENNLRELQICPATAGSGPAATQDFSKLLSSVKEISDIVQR

[3] = molecular target: Platelet-derived growth factor receptor beta (Homo sapiens, UniProt P09619); assay: as §3, with “GST-tagged PDGFRbeta cytoplasmic domain (557” for “His-tagged Abl (2”, “1106” for “1130”, “P22” for “P2”
[4] = molecular target: Proto-oncogene tyrosine-protein kinase Src (Homo sapiens, UniProt P12931); assay: Inhibition of recombinant human full-length N-terminal GST-tagged SRC (1 to 536 residues) expressed in baculovirus expression system using FAM-labelled P4 peptide as substrate preincubated for 10 mins followed by substrate addition and measured after 1 hr in presence of ATP by fluorescence assay
Chain of Proto-oncogene tyrosine-protein kinase Src (P12931 2-536 limits assumed): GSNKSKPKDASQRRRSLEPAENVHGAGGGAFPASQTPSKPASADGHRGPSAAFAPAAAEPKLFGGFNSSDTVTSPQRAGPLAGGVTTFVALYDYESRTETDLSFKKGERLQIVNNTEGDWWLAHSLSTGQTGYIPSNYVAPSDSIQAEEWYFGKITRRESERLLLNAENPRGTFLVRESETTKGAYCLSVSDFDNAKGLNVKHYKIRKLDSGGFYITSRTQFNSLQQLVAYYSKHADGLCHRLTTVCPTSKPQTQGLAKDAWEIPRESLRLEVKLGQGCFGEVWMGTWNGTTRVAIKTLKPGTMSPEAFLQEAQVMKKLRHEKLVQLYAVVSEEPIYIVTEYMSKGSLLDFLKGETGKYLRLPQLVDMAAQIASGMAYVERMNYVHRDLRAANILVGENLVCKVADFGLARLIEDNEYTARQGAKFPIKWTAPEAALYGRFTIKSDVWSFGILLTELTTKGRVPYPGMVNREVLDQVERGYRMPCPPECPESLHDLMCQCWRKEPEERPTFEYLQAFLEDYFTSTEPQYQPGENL

[5] = system: PCSK9/LDLR (Homo sapiens), Q8NBP7+P01130 [D374Y]; assay: Inhibition of PCSK9 D374Y mutant (unknown origin) and LDLR protein-protein interaction in human PBMC assessed as increase in LDLR expression on lymphocyte surface at 0.1 to 0.4 uM measured after 4 hrs by flow cytometry analysis; type: cell-based
How it was run: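 PBMCs from healthy donors, frozen and then thawed, plated at 2 × 10^5 per well in RPMI with 10 mM HEPES, 1 mM pyruvate and 0.5% FCS for 2 h at 37 °C. Treated 4 h with or without 600 ng/mL PCSK9-D374Y plus compound. Cells stained 20 min at room temperature with APC-conjugated anti-LDLR; at least 5 × 10^3 gated lymphocytes read by flow cytometry. Values as % of PCSK9-free vehicle; triplicates, t test.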

[6] = Clearance in CD1 mouse at 0.4 mg/kg, iv administered as cassette dose measured upto 24 hrs by LC-MS/MS analysis; type: ADME, organism-based; conditions: in vivo
How it was run: (§4)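 Male CD1 mice (second cassette 28–29 g, 7–8 weeks) given one IV 5-in-1 cassette at 0.4 mg/kg per compound in 5% DMAC/5% Solutol HS15/90% saline. Blood (~20 µL) into K2EDTA from the facial vein at 0.083–24 h, terminal bleed by cardiac puncture under isoflurane. Blood diluted with deionised water, stored at −80 °C, analysed by positive-ESI mass spectrometry.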

[7] = Volume of distribution at steady state in CD1 mouse at 0.4 mg/kg, iv administered as cassette dose measured upto 24 hrs by LC-MS/MS analysis; type: ADME, organism-based; conditions: in vivo, read-out: Vdss; how it was run: as §4
[8] = Terminal half life in CD1 mouse at 0.4 mg/kg, iv administered as cassette dose measured upto 24 hrs by LC-MS/MS analysis; type: ADME, organism-based; conditions: in vivo, read-out: beta t1/2 (converted); how it was run: as §4
[9] = Mean residence time (0 to infinity) in CD1 mouse at 0.4 mg/kg, iv administered as cassette dose measured upto 24 hrs by LC-MS analysis; type: ADME, organism-based; conditions: in vivo; how it was run: as §4
[10] = Tmax in C57BL/6 mouse at 20 mg/kg, po administered as single dose measured upto 24 hrs by LC-MS/MS analysis; type: ADME, organism-based; conditions: in vivo; how it was run: as §1
[11] = Clearance in C57BL/6 mouse at 5 mg/kg, iv administered as single dose measured upto 24 hrs by LC-MS/MS analysis; type: ADME, organism-based; conditions: in vivo; how it was run: as §1
[12] = AUClast in C57BL/6 mouse at 20 mg/kg, po administered as single dose measured upto 24 hrs by LC-MS/MS analysis; type: ADME, organism-based; parameters: dose 20 mg/kg, time < 24 hr, route oral; conditions: in vivo; how it was run: as §1
[13] = Mean residence time ( 0 to infinity) in C57BL/6 mouse at 5 mg/kg, iv administered as single dose measured upto 24 hrs by LC-MS/MS analysis; type: ADME, organism-based; conditions: in vivo; how it was run: as §1
Mus musculus [14] = assay: Antihyperlipidemic activity in C57BL/6 mouse assessed as decrease in total cholesterol level at 3.28 mg/kg/day, sc administered daily for 14 days and measured on day 15 by colorimetric method; type: functional, organism-based
How it was run: (§5)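 Female C57BL/6 wild-type or PCSK9−/− mice (8–16 weeks), acclimatised 7 days, 5 per group, dosed SC daily for 14 days at 3.28 or 16.4 mg/kg/day in 5% DMSO/95% saline, or vehicle alone. Blood taken into EDTA on days 0, 5, 10 and 15; plasma from 2500 g spin, stored at −20 °C. Total cholesterol and triglycerides read by colorimetric kits, PCSK9 by mouse ELISA; unpaired two-tailed t test against vehicle.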

Mus musculus [15] = assay: Antihyperlipidemic activity in C57BL/6 mouse assessed as decrease in total cholesterol level at 16.4 mg/kg/day, sc administered daily for 14 days and measured on day 15 by colorimetric method relative to control; type: functional; parameters: scale not given: the % may be the effect or the level left; how it was run: as §5
Mus musculus [16] = assay: Antihyperlipidemic activity in PCSK9 knockout C57BL/6 mouse assessed as decrease in total cholesterol level at 16.4 mg/kg/day, sc administered daily for 14 days and measured on day 15 by colorimetric method; type: functional, organism-based; how it was run: as §5
[17] = molecular target: PCSK9/LDLR (Homo sapiens) (UniProt Q8NBP7+P01130); assay: Inhibition of recombinant human His-tagged PCSK9 interaction with recombinant LDLR AB domain (unknown origin) at higher concentration measured after 3 hrs by horseradish peroxidase-coupled TMB substrate based spectrophotometry relative to control; type: protein assay; how it was run: as §2
Chain of PCSK9/LDLR (Homo sapiens) (P01130 22-860 partner limits assumed): as the sequence (P01130 22-860 partner limits assumed) above
Chain of PCSK9/LDLR (Homo sapiens) (Q8NBP7 31-152 limits assumed): as the sequence (Q8NBP7 31-152 limits assumed) above
Chain of PCSK9/LDLR (Homo sapiens) (Q8NBP7 153-692 limits assumed): as the sequence (Q8NBP7 153-692 limits assumed) above

[18] = Toxicity in C57BL/6 mouse assessed as change in body weight at 3.28 to 16.4 mg/kg/day, sc administered daily for 14 days; type: organism-based; conditions: in vivo, 336 h

- Tmax [1]: 1 h
- pIC50 (PCSK9/LDLR): 6.27
- pIC50 [2]: < 5.00
- pIC50 [3]: < 5.00
- pIC50 [4]: < 5.00
- inhibition [5]: inactive
- clearance [6]: 5 mL/min/kg
- Vd [7]: 9.13 L/kg
- half-life [8]: 1540 min
- MRT inf [9]: 34.9 h
- Tmax [10]: 2 h
- clearance [11]: 18.2 mL/min/kg
- AUC(0-t) at 24 h [12]: 92.3 ng·h/mL
- MRT inf [13]: 3.56 h
- Imax [17]: 57%
SMILES: Cc1cn(-c2cc(CN3CCC[C@H](N)C3)cc(NC(=O)c3ccc(C)c(Oc4ccccc4)c3)c2)cn1
- Activity (Mus musculus [14]): inactive
- Activity (Mus musculus [15]): 10%
- Activity (Mus musculus [16]): inactive
- Activity [18]: Non-Toxic
